Only a selection was taken, and hits are over-represented in it overall.
INS-1E rescue: preserves ATP levels in cytokine-treated INS-1E cells | 20,000 compounds, 0.1% hits | protection from cytokine-induced ATP loss, % at 10 µM | INS-1E cytokine-induced death, ATP luminescence, 48 h; normalised: neutral wells 0, positive control 100 | AID 488910;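 active = mean replicate protection from cytokine-induced ATP loss at least 50% and at least 75% of replicates each reaching 50%; inconclusive = meets only one of the two criteria, mean or replicate share; inactive = fails both the mean and replicate share criteria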
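Assay system: INS-1E rat insulinoma cells. Amount: 8000 cells per well. Medium: phenol-red-free RPMI with 5% fetal bovine serum. Reagent: IL-1β, TNF-α and IFN-γ cytokine mix. Doses: one compound concentration, pin transfer. Schedule: 48 h co-treatment, 10 min post-lysis read. Detection: CellTiter-Glo luminescence measuring cellular ATP.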
YB-1 expr inh: YB-1 expression inhibition | 30,000 compounds, 0.37% hits | AID 434959 | U2OS, qRT-PCR YB-1 vs CDIP delta delta Cp, 16 h; hits give high values; zero = DMSO, each unit about twofold | delta delta Cp (YB-1 minus CDIP) (test concentration not listed);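 active = delta delta Cp rounded down to an integer at or above 3, about 3 SD of DMSO wells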;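 note: higher means less YB-1 transcript or more CDIP transcript relative to DMSO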
T cruzi intra: intracellular Trypanosoma cruzi inhibition; intracellular Trypanosoma cruzi in host cells, plate reader; activity score (inhibition), % at 5.01 µM; 22,000 compounds, 4.9% hits; in the data active = activity score above about 55%; inconclusive = no clear call, values can overlap the other calls;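 note: parasites and compound incubated about four days before reading; 0% = median of neutral control wells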
Numbers without * were called inactive.

Screening C[C@@H]1CN([C@H](C)CO)C(=O)Cc2cc(NC(=O)Nc3ccc(C(F)(F)F)cc3)ccc2O[C@@H]1CN(C)Cc1ccc(C(F)(F)F)cc1 returned INS-1E rescue -65.4, YB-1 expr inh 0.141 and T cruzi intra 68.0*.
C[C@@H]1CN([C@H](C)CO)C(=O)Cc2cc(NS(=O)(=O)c3cccs3)ccc2O[C@@H]1CN(C)Cc1ccc(-c2ccccc2)cc1 was read as INS-1E rescue -13.6, YB-1 expr inh 0.342 and T cruzi intra 44.1.
For O=C1c2ccccc2C(=O)N1CC12CC3CC(CC(C3)C1)C2 the results were YB-1 expr inh -0.0692.
`c1ccc(COc2ccc(NCCc3ccncc3)cc2)cc1` gave YB-1 expr inh 0.0177.
For C[C@H]1CN([C@@H](C)CO)C(=O)c2cccc(NC(=O)c3ccncc3)c2O[C@@H]1CN(C)Cc1ccc(C(F)(F)F)cc1 the results were INS-1E rescue 16.6, YB-1 expr inh -0.112 and T cruzi intra 78.0*.
C[C@H]1CN([C@@H](C)CO)C(=O)Cc2cc(NC(=O)Nc3ccc4c(c3)OCO4)ccc2O[C@H]1CN(C)Cc1ccc(Cl)c(Cl)c1 was read as INS-1E rescue -6.4, YB-1 expr inh -0.618 and T cruzi intra 63.3*.
Screening COc1ccc(NC(=O)Nc2ccc3c(c2)CC(=O)N([C@@H](C)CO)C[C@H](C)[C@@H](CN(C)Cc2ccc(Cl)c(Cl)c2)O3)cc1 returned INS-1E rescue -15.7, YB-1 expr inh -0.00479 and T cruzi intra 7.8.
For C[C@@H]1CN([C@H](C)CO)C(=O)c2cccc(NC(=O)CCCCCC(=O)Nc3ccccc3N)c2O[C@@H]1CN(C)C the results were INS-1E rescue -9.1, YB-1 expr inh -0.0876 and T cruzi intra -43.4.
For Cc1ccc(C(=O)CC(C(=O)O)N2CCN(C)CC2)cc1 (stereo unspecified) the results were YB-1 expr inh 0.419.
COc1ccc(S(=O)(=O)N(C)C[C@H]2Oc3c(NC(=O)Nc4ccc(C(F)(F)F)cc4)cccc3C(=O)N([C@@H](C)CO)C[C@H]2C)cc1 was read as INS-1E rescue -101.9, YB-1 expr inh 0.426 and T cruzi intra 67.1*.
For C[C@H]1CN([C@@H](C)CO)C(=O)Cc2cc(NC(=O)Nc3ccc(F)cc3)ccc2O[C@H]1CN(C)Cc1ccc(Cl)c(Cl)c1 the results were INS-1E rescue -51.9, YB-1 expr inh 0.357 and T cruzi intra 64.0*.
C[C@@H]1CN([C@H](C)CO)C(=O)c2cccc(NC(=O)C3CCCCC3)c2O[C@H]1CN(C)Cc1ccc(Cl)c(Cl)c1 was read as INS-1E rescue -16.6, YB-1 expr inh -0.254 and T cruzi intra 59.6*.
Screening C[C@@H]1CN([C@@H](C)CO)C(=O)c2cccc(NC(=O)Nc3ccc(C(F)(F)F)cc3)c2O[C@H]1CN(C)C(=O)Nc1cccc2ccccc12 returned INS-1E rescue -29.6, YB-1 expr inh 0.343 and T cruzi intra 38.0.
`C[C@@H]1CN([C@H](C)CO)C(=O)c2cccc(NC(=O)Nc3ccc(C(F)(F)F)cc3)c2O[C@@H]1CN(C)C(=O)Nc1ccc(C(F)(F)F)cc1` gave INS-1E rescue -111.6, YB-1 expr inh -0.296 and T cruzi intra 74.7*.
Screening C[C@H]1CN([C@@H](C)CO)C(=O)c2cccc(NC(=O)c3ccncc3)c2O[C@H]1CN(C)Cc1ccc(Cl)c(Cl)c1 returned INS-1E rescue -2.7, YB-1 expr inh 0.0499 and T cruzi intra 86.0*.
Screening C[C@@H]1CN([C@@H](C)CO)C(=O)c2cc(NC(=O)Nc3cccc4ccccc34)ccc2O[C@H]1CN(C)CC1CCCCC1 returned INS-1E rescue -14.0, YB-1 expr inh 0.317 and T cruzi intra 15.6.
For CC1C[C@@]23CC4C(C)(C)[C@@]5(C[C@]4(CN2C1=O)N(C)C3=O)C(=O)Nc1c5ccc2c1C(=O)CC(C)(C)O2 (stereo partly specified) the results were YB-1 expr inh -0.183.
Screening Cc1ccc(S(=O)(=O)N(C)C[C@H]2Oc3c(NC(=O)Nc4ccc(C(F)(F)F)cc4)cccc3C(=O)N([C@@H](C)CO)C[C@H]2C)cc1 returned INS-1E rescue -106.7, YB-1 expr inh -0.211 and T cruzi intra 78.8*.
Screening COc1ccc(/C=C2/SC(=S)N(C)C2=O)cc1 returned YB-1 expr inh 0.252.
For C[C@@H]1CN([C@H](C)CO)C(=O)c2cccc(NC(=O)Nc3ccc(F)cc3)c2O[C@H]1CN(C)Cc1ccc(Cl)c(Cl)c1 the results were INS-1E rescue -8.1, YB-1 expr inh -0.0781 and T cruzi intra 35.2.
`COc1ccc(S(=O)(=O)N(C)C[C@H]2Oc3ccc(NC(=O)Nc4cccc5ccccc45)cc3C(=O)N([C@@H](C)CO)C[C@@H]2C)cc1` gave INS-1E rescue 0.6, YB-1 expr inh 0.16 and T cruzi intra 3.2.
`c1ccc(-c2cnc3nonc3n2)cc1` gave YB-1 expr inh 0.134.
Screening O=C(CN1C(=O)c2ccccc2C1=O)c1ccc(C(F)(F)F)cc1 returned YB-1 expr inh 0.0345.
C[C@@H]1CCCCO[C@@H](CN(C)Cc2ccc(Cl)c(Cl)c2)[C@@H](C)CN([C@H](C)CO)C(=O)c2cc(NS(C)(=O)=O)ccc2O1 was read as INS-1E rescue -7.0, YB-1 expr inh -0.533 and T cruzi intra 18.8.
`O=C(CC(Sc1ccc(Br)cc1)C(=O)O)c1ccc(Cl)cc1` (stereo unspecified) gave YB-1 expr inh -0.0684.
C=CCN1C(=O)CN2c3ccccc3C(C)(C)C12C (stereo unspecified) was read as YB-1 expr inh -0.448.
For CCC(C)(C)NC(=S)Nc1cccc(OC)c1 the results were YB-1 expr inh -0.216.
Screening C[C@@H]1CCCCO[C@H](CN(C)CC2CCCCC2)[C@@H](C)CN([C@H](C)CO)C(=O)c2cc(NC(=O)Nc3cccc4ccccc34)ccc2O1 returned INS-1E rescue -32.8, YB-1 expr inh 0.518 and T cruzi intra 63.5*.
O=C(N/N=C/c1cc(Br)cs1)c1ccccc1O was read as INS-1E rescue -32.7, YB-1 expr inh 0.0011 and T cruzi intra -21.7.
For Cc1noc(C)c1S(=O)(=O)Nc1ccc2c(c1)CC(=O)N([C@@H](C)CO)C[C@H](C)[C@H](CN(C)Cc1ccc(Cl)c(Cl)c1)O2 the results were INS-1E rescue -25.4, YB-1 expr inh 0.0828 and T cruzi intra 54.6.
`Cc1ccc(S(=O)(=O)Nc2ccc3c(c2)C(=O)N([C@H](C)CO)C[C@H](C)[C@H](CN(C)Cc2ccc4c(c2)OCO4)OCCCC[C@@H](C)O3)cc1` gave INS-1E rescue 1.0, YB-1 expr inh -0.00371 and T cruzi intra -13.4.
